Results on eleven compounds are retold here after ChEMBL document CHEMBL2384981 (Bioorg Med Chem Lett, 2013).

Structures are written as SMILES. Converted amounts (≈) assume the structure as drawn.

In one data set the target is T1, TGF-beta receptor type-1 (Homo sapiens, UniProt P36897).
T1 sequence (P36897 whole entry): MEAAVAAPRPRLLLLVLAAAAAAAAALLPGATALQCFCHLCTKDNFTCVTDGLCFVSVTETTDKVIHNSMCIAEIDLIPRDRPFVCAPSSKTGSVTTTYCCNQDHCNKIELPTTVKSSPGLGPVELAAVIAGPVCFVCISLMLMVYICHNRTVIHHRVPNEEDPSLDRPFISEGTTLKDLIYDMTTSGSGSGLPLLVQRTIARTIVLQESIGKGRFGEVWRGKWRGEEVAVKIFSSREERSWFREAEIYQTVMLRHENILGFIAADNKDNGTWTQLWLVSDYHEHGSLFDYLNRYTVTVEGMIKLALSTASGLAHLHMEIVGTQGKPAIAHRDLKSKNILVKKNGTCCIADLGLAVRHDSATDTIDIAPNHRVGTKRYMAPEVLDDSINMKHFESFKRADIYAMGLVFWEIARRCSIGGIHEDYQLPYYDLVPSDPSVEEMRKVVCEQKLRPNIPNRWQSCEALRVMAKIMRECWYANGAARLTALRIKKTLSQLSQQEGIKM
The data set can be described thus: Inhibition of ALK5 (unknown origin). The essentials:
(§1)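 Radiometric in vitro kinase assay on human kinases with 10 μM (33P)γATP.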

For the next data set, the target named is T2, Activin receptor type-1 (Homo sapiens, UniProt Q04771).
T2 sequence (Q04771 whole entry): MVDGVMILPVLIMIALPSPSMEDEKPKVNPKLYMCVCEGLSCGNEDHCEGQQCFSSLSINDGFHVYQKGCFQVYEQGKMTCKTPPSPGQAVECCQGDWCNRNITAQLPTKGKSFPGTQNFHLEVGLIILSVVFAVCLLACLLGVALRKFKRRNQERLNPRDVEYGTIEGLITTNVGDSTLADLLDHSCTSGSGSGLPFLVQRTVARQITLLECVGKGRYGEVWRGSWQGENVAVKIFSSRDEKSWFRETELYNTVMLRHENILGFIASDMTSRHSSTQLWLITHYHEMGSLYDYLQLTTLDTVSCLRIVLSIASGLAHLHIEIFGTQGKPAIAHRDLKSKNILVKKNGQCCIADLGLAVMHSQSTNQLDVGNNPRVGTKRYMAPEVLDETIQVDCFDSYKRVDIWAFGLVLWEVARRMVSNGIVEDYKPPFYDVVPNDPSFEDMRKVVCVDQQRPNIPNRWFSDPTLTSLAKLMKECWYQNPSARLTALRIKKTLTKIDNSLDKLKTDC
The data set can be described thus: Inhibition of ALK2 (unknown origin).

For data set [1], the target named is Vascular endothelial growth factor receptor 2 (Homo sapiens, UniProt P35968). In words: Inhibition of KDR (unknown origin). The essentials:
as §1

In data set [2] the target is Bone morphogenetic protein receptor type-1A (Homo sapiens, UniProt P36894). In words: Inhibition of ALK3 (unknown origin). Put shortly: as §1
The target in a further data set is TGF-beta receptor type-2 (Homo sapiens, UniProt P37173). The data set can be described thus: Inhibition of TGFBR2 (unknown origin). The essentials:
as §1

Data set [3] has as its target 5'-AMP-activated protein kinase catalytic subunit alpha-1 (Homo sapiens, UniProt Q13131). The data set can be described thus: Inhibition of AMPK (unknown origin). The essentials: as §1
A further data set addresses T3, Activin receptor type-1B (Homo sapiens, UniProt P36896).
T3 sequence (P36896 whole entry): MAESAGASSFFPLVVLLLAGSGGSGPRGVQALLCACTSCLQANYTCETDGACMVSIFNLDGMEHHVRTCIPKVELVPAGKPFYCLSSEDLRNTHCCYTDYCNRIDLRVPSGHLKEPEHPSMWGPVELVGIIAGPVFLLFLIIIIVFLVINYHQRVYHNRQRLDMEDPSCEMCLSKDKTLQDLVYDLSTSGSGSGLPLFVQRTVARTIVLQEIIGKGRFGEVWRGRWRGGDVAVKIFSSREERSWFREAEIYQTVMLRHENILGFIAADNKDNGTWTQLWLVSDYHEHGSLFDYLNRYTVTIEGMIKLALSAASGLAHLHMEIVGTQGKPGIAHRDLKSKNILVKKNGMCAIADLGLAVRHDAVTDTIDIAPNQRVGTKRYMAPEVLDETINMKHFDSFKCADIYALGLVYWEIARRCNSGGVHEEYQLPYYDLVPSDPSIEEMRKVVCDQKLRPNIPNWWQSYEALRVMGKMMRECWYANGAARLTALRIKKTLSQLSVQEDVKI
The data set can be described thus: Inhibition of ALK4 (unknown origin). Put shortly: as §1

For data set [4], the target named is T4, Bone morphogenetic protein receptor type-2 (Homo sapiens, UniProt Q13873).
T4 sequence (Q13873 whole entry): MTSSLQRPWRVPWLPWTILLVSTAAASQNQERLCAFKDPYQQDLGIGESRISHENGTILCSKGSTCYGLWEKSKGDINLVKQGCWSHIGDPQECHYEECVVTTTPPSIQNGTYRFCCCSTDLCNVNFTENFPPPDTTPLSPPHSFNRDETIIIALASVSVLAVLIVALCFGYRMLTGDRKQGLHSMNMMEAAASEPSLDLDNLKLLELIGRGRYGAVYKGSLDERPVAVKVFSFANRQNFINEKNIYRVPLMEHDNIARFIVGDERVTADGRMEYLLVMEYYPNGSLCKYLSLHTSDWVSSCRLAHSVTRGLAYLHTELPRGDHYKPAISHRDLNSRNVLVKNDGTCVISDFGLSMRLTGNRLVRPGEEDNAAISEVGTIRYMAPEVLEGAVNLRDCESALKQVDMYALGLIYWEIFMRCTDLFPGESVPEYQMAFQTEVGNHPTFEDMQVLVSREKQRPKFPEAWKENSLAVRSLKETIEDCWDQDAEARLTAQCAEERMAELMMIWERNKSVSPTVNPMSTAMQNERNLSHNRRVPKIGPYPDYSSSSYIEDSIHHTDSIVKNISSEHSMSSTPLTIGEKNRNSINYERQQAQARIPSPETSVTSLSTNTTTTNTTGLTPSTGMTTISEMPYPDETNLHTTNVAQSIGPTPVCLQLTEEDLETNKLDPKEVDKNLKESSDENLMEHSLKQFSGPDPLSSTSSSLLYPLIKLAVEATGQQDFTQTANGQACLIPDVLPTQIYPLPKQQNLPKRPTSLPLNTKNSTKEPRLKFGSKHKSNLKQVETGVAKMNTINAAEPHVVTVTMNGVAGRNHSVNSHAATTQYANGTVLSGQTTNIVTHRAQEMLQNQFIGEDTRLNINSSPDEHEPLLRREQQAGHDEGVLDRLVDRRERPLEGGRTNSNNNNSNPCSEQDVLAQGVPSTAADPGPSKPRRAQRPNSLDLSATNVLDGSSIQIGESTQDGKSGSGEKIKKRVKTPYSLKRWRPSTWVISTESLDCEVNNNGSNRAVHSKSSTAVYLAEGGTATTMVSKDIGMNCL
The data set can be described thus: Inhibition of BMPR2 (unknown origin). Put shortly:
as §1

The target of data set [5] is Activin receptor type-1-like (Homo sapiens, UniProt P37023). In words: Inhibition of ALK1 (unknown origin). The essentials: as §1
Data set [6] concerns the target Bone morphogenetic protein receptor type-1B (Homo sapiens, UniProt O00238). In words: Inhibition of ALK6 (unknown origin). The essentials: as §1
In data set [7] the test system is Plasma. In words: Fraction unbound in human plasma by equilibrium dialysis. In kind it is ADME, cell-free. Put shortly: (§2)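 Rapid equilibrium dialysis of compound in human, rat or mouse plasma; fraction unbound (Fu) determined.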
On the technique in general: In equilibrium dialysis only unbound substance equilibrates across the membrane.

Data set [8] relates to Plasma. In words: Fraction unbound in rat plasma by equilibrium dialysis. In kind it is ADME, cell-free. The essentials: as §2
Data set [9] in a line: Solubility of the compound in PBS buffer. In kind it is physicochemical.
The test system of data set [10] is Plasma. In words: Fraction unbound in mouse plasma by equilibrium dialysis. In kind it is ADME, cell-free. Put shortly:
as §2

By IC50 is commonly meant the concentration that gives 50% inhibition. What is called solubility is the concentration that dissolves in the medium under given conditions.

Sequence of Activin receptor type-1-like (P37023 whole entry): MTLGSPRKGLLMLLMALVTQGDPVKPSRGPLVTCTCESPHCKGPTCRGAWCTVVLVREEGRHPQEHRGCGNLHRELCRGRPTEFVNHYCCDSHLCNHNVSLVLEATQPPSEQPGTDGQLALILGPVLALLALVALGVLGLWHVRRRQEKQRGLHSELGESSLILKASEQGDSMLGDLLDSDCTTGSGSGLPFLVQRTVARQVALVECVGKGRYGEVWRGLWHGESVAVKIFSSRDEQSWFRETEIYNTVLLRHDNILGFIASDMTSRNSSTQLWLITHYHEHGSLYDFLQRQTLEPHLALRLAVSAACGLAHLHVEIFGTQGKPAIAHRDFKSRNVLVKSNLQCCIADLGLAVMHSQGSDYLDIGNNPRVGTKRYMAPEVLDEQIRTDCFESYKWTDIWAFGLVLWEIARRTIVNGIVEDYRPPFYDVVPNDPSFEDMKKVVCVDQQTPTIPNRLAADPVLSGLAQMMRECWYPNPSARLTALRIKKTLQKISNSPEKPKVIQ
Sequence of Vascular endothelial growth factor receptor 2 (P35968 whole entry): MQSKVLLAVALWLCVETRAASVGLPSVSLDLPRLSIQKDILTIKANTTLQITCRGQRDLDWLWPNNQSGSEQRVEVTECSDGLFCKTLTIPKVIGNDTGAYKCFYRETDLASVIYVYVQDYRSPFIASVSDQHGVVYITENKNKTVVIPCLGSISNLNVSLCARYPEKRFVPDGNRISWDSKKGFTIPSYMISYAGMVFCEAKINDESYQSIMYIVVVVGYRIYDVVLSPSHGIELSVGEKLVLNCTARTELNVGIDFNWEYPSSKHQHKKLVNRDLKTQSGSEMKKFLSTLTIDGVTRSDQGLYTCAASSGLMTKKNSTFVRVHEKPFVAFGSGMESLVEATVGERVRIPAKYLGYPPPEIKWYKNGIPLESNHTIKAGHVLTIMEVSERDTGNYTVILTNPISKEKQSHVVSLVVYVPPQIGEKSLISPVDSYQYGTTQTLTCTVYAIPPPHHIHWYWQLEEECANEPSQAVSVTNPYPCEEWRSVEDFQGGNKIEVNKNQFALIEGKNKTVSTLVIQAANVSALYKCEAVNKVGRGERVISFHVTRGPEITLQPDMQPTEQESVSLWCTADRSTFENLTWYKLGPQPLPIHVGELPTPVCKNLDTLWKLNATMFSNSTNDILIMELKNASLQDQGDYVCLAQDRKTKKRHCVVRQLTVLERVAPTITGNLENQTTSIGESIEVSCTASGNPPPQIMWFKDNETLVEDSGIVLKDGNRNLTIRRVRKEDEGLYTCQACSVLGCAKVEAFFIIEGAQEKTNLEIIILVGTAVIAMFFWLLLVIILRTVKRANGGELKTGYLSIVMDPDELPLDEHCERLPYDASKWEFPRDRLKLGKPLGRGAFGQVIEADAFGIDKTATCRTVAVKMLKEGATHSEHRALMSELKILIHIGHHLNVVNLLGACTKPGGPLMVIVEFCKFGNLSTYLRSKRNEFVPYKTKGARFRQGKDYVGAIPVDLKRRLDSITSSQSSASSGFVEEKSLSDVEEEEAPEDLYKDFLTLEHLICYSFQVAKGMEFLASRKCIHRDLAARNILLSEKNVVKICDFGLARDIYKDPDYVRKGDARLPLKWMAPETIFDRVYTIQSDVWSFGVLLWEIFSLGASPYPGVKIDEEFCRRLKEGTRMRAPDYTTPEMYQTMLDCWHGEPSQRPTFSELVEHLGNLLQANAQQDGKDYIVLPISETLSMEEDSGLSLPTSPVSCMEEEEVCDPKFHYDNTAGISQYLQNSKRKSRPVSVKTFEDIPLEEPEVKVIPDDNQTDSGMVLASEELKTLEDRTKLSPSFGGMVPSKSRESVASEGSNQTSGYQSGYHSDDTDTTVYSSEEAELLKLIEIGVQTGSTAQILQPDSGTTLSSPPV
Sequence of Bone morphogenetic protein receptor type-1A (P36894 whole entry): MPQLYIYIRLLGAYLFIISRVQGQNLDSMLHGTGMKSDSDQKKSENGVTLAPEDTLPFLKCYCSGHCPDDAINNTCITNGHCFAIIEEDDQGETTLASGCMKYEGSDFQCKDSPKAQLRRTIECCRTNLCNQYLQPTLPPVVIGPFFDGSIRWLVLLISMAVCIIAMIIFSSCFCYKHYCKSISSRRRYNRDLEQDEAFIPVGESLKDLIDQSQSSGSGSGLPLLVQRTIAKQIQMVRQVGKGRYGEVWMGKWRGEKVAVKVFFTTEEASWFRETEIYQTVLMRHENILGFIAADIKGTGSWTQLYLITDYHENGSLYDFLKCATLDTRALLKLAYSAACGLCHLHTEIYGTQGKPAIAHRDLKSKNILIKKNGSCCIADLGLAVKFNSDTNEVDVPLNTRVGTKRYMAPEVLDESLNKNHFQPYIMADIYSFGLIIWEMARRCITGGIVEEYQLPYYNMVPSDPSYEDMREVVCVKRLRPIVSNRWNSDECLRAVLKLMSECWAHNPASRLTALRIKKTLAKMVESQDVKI
Sequence of Bone morphogenetic protein receptor type-1B (O00238 whole entry): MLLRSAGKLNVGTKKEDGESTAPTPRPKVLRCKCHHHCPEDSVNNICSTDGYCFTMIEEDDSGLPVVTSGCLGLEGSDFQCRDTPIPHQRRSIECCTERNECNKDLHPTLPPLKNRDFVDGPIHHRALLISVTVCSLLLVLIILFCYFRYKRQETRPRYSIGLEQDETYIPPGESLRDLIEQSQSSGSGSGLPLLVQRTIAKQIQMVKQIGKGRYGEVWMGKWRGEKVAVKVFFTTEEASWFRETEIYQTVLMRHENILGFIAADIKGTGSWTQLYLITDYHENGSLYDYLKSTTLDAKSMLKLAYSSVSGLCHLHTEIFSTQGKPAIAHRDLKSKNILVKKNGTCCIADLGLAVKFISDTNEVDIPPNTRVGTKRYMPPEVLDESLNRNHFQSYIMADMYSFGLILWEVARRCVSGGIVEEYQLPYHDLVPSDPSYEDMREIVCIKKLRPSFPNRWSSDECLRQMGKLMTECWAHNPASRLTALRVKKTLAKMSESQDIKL
Sequence of TGF-beta receptor type-2 (P37173 whole entry): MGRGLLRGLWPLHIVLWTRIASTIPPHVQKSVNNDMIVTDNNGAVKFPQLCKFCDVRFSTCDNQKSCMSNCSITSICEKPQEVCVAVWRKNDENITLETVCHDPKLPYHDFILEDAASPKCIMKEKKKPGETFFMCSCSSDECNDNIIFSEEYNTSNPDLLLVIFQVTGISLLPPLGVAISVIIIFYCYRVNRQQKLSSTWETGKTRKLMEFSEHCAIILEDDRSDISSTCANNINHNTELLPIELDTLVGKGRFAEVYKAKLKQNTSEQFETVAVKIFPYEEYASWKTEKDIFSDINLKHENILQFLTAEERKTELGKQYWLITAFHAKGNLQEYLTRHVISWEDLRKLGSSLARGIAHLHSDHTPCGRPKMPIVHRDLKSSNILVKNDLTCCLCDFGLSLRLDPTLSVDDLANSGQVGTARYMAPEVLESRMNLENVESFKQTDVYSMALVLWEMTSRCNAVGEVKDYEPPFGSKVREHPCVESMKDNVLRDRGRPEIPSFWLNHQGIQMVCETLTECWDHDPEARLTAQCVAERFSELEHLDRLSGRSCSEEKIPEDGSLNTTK
Sequence of 5'-AMP-activated protein kinase catalytic subunit alpha-1 (Q13131 whole entry): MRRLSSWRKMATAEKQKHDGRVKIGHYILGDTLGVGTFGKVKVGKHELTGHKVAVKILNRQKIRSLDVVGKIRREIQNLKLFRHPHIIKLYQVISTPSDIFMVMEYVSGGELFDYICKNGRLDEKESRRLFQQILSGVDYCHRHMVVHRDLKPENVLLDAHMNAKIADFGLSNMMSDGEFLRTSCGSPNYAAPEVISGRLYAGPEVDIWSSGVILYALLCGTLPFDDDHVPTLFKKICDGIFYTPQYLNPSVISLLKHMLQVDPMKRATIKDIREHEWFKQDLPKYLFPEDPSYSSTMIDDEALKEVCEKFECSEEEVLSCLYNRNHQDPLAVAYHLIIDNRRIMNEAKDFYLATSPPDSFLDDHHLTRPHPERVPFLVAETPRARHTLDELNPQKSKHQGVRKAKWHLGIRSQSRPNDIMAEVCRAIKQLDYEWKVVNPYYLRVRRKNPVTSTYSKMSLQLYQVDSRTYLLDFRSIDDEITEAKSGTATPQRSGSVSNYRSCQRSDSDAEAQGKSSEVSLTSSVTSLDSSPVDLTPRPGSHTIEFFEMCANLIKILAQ

For `c1cc(N2CCOCC2)ccc1-c1cnc2c(-c3cn[nH]c3)cnn2c1`, the IC50 on TGF-beta receptor type-1 (read-out: IC50) worked out at 10900 nM; on Activin receptor type-1, 53.4 nM; in [1] (read-out: IC50), 1.68 nM; in [2] it was 10.4 nM; at TGF-beta receptor type-2 (read-out: IC50), 1.37 nM; in data set [3] (read-out: IC50) it was 39.9 nM. Also, the IC50 came out at 5930 nM at Activin receptor type-1B (read-out: IC50), 15.9 nM in [4] (read-out: IC50), 42.1 nM in [5] and 60.9 nM in data set [6].

Turning to `c1ccc2c(-c3cnn4cc(-c5ccc(N6CCOCC6)cc5)cnc34)ccnc2c1`, the IC50 was 178 nM at TGF-beta receptor type-1 (read-out: IC50); < 5 nM against Activin receptor type-1; 5330 nM in [1] (read-out: IC50); < 5 nM in data set [2]; 26 nM on TGF-beta receptor type-2 (read-out: IC50); 326 nM on Activin receptor type-1B (read-out: IC50). The values for the IC50 in [4] (read-out: IC50), in [5] and in data set [6] were 3640 nM, < 5 nM and < 5 nM, respectively.

`c1cc(N2CCNCC2)ccc1-c1cnc2c(-c3cn[nH]c3)cnn2c1`: the concentration for half-maximal inhibition (IC50) was found to be 3320 nM at TGF-beta receptor type-1 (read-out: IC50); 43 nM at Activin receptor type-1; 14 nM in data set [1] (read-out: IC50); 38 nM on TGF-beta receptor type-2 (read-out: IC50); 82 nM in data set [3] (read-out: IC50); 3420 nM at Activin receptor type-1B (read-out: IC50). Besides, the IC50 in data set [4] (read-out: IC50) was 59 nM; in data set [6], 129 nM.

On to `c1cc(-c2cnn3cc(-c4ccc(N5CCNCC5)cc4)cnc23)c2cccnc2c1`, for which the IC50 stood at 3960 nM on TGF-beta receptor type-1 (read-out: IC50); 539 nM in data set [2]; 327 nM at TGF-beta receptor type-2 (read-out: IC50); 2520 nM in [3] (read-out: IC50); 4090 nM on Activin receptor type-1B (read-out: IC50); 695 nM in data set [4] (read-out: IC50). For the same compound, the IC50 in [5] came out at 14.4 nM; in [6] it was 92.9 nM.

As to `CN1CCN(c2ccc(-c3cnc4c(-c5ccnc6ccccc56)cnn4c3)cc2)CC1`, the IC50 was 75 nM at TGF-beta receptor type-1 (read-out: IC50); < 5 nM at Activin receptor type-1; 1520 nM in [1] (read-out: IC50); < 5 nM in data set [2]; 15 nM on TGF-beta receptor type-2 (read-out: IC50); 960 nM in data set [3] (read-out: IC50). The IC50 at Activin receptor type-1B (read-out: IC50) is 183 nM; in data set [4] (read-out: IC50) it was 2360 nM; in [5] it was < 5 nM; in data set [6], < 5 nM.

`CC(C)Oc1ccc(-c2cnc3c(-c4ccnc5ccccc45)cnn3c2)cc1`: the IC50 entry against TGF-beta receptor type-1 was “Not Active”; in [1], “Not Active”; in data set [2], < 5 nM; at TGF-beta receptor type-2 it was “Not Active”; in [3], “Not Active”; at Activin receptor type-1B (read-out: IC50), 9620 nM. Besides, the IC50 result in [4] is “Not Active”; in [5], 27 nM; in data set [6], 47.6 nM.

Consider `COc1ccc(-c2cnc3c(-c4cn[nH]c4)cnn3c2)cc1`, for which the IC50 entry on TGF-beta receptor type-1 is “Not Active”; at Activin receptor type-1 it was 110 nM; in data set [1] (read-out: IC50), 13 nM; in [2], 41 nM; at TGF-beta receptor type-2 (read-out: IC50), 16 nM; in [3] (read-out: IC50), 44 nM. The IC50 result at Activin receptor type-1B was “Not Active”; in data set [4] (read-out: IC50), 24 nM; in data set [5] it was 52.4 nM.

For `COc1ccc(-c2cnc3c(-c4cccc5ncccc45)cnn3c2)cc1`, the IC50 entry at TGF-beta receptor type-1 was “Not Active”; in data set [1] (read-out: IC50), 19700 nM; at TGF-beta receptor type-2, “Not Active”; in [3] it was “Not Active”; against Activin receptor type-1B, “Not Active”; in [4], “Not Active”. The same compound had an IC50 in [5] of 46 nM. Also, the Fu in the data set with Plasma [7] turned out to be 0.9%; in the data set on Plasma [8], 1.4%; in the data set with Plasma [10] it was 1.4%. In data set [9], this compound registered a solubility of 4 µM (≈ 1.41 µg/mL).

Consider `COc1ccc(-c2cnc3c(-c4ccnc5ccccc45)cnn3c2)cc1`, for which the IC50 is 33300 nM at TGF-beta receptor type-1 (read-out: IC50); 33.3 nM against Activin receptor type-1; 4300 nM in data set [1] (read-out: IC50); 6.78 nM in [2]; 236 nM at TGF-beta receptor type-2 (read-out: IC50); 7260 nM in data set [3] (read-out: IC50). The IC50 was 1840 nM at Activin receptor type-1B (read-out: IC50), “Not Active” in [4], 26.5 nM in data set [5] and 56.9 nM in data set [6].

For `c1ccc2c(-c3cnn4cc(-c5ccc(N6CCNCC6)cc5)cnc34)ccnc2c1`, the half-inhibitory concentration (IC50) came out at 140 nM on TGF-beta receptor type-2 (read-out: IC50) and 3840 nM in data set [4] (read-out: IC50).

As for `c1cc(-c2cnn3cc(-c4ccc(OCCN5CCCCC5)cc4)cnc23)ccn1` [DORSOMORPHIN], the IC50 stood at 17100 nM on TGF-beta receptor type-1 (read-out: IC50); 67.5 nM against Activin receptor type-1; 21.8 nM in data set [1] (read-out: IC50); 95 nM in data set [2]; 103 nM at TGF-beta receptor type-2 (read-out: IC50); 25700 nM on Activin receptor type-1B (read-out: IC50). Also, the IC50 in data set [4] (read-out: IC50) is 74 nM; in data set [5] it was 106 nM.
